Measurements from ChEMBL document CHEMBL1154122, “A comprehensive study of Sansalvamide A derivatives: The structure-activity relationships of 78 derivatives in two pancreatic cancer cell lines” (2009).

Columns and labels:
[1] = Cytotoxicity against human PL45 cells after 56 hrs by [3H]thymidine uptake assay; format: functional
Summary of the method: (§1)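 Cells seeded at 2000–2500/well in DMEM with L-glutamine, 10% FBS and 1% penicillin-streptomycin. […] After 56 h, 3H-thymidine was added for 16 h more (72 h total), then cells were harvested and counted (CPM). Inhibition = 1 − CPM treated/DMSO; IC50 taken from curves, mean and SEM.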

BXPC-3 = assay: Cytotoxicity against human BxPC3 cells after 56 hrs by [3H]thymidine uptake assay; format: functional; summary of the method: as §1

Row | Compound | growth inhibition (GI) [1] | growth inhibition (GI) (BXPC-3)
1 | CC(C)C[C@@H]1NC(=O)[C@H](Cc2ccccc2)NC(=O)[C@H](CC(C)C)NC(=O)[C@H](C(C)C)NC(=O)[C@H](CC(C)C)NC1=O | 25% | 42%
2 | CC(C)C[C@@H]1NC(=O)[C@H](Cc2ccccc2)NC(=O)[C@H](CC(C)C)NC(=O)[C@H](C(C)C)N(C)C(=O)[C@H](CC(C)C)NC1=O | 20% | 28%
3 | CC(C)C[C@@H]1NC(=O)[C@H](Cc2ccccc2)NC(=O)[C@@H](CC(C)C)NC(=O)[C@@H](C(C)C)NC(=O)[C@H](CC(C)C)NC1=O | 41% | 33%
4 | CC(C)C[C@@H]1NC(=O)[C@H](CC(C)C)NC(=O)[C@@H](Cc2ccccc2)NC(=O)[C@@H](CC(C)C)NC(=O)[C@@H](C(C)C)NC1=O | 44% | 42%
5 | CC(C)C[C@@H]1NC(=O)[C@H](C(C)C)NC(=O)[C@H](CC(C)C)NC(=O)[C@H](CC(C)C)N(C)C(=O)[C@H](Cc2ccccc2)NC1=O | 44% | 47%
6 | CC(C)C[C@@H]1NC(=O)[C@H](Cc2ccccc2)NC(=O)[C@@H](Cc2ccccc2)N(C)C(=O)[C@H](C(C)C)NC(=O)[C@H](CC(C)C)NC1=O | 51% | 35%
7 | CC(C)C[C@@H]1NC(=O)[C@H](Cc2ccccc2)NC(=O)[C@@H](Cc2ccccc2)NC(=O)[C@H](C(C)C)NC(=O)[C@H](CC(C)C)NC1=O | 39% | 55%
8 | CC(C)C[C@@H]1NC(=O)[C@H](Cc2ccccc2)NC(=O)[C@H](CC(C)C)NC(=O)[C@@H](C(C)C)NC(=O)[C@H](CC(C)C)NC1=O | 45% | 22%
9 | CC(C)C[C@@H]1NC(=O)[C@H](C(C)C)NC(=O)[C@H](CC(C)C)NC(=O)[C@@H](CC(C)C)N(C)C(=O)[C@H](Cc2ccccc2)NC1=O | 49% | 43%
10 | CC(C)C[C@@H]1NC(=O)[C@H](CC(C)C)NC(=O)[C@@H](Cc2ccccc2)NC(=O)[C@H](CC(C)C)NC(=O)[C@H](C(C)C)NC1=O | 22% | 55%
11 | CC(C)C[C@@H]1NC(=O)[C@H](C(C)C)NC(=O)[C@H](CC(C)C)NC(=O)[C@@H](CC(C)C)NC(=O)[C@H](Cc2ccccc2)NC1=O | 29% | 29%
12 | CC(C)C[C@@H]1NC(=O)[C@H](Cc2ccccc2)NC(=O)[C@@H](CC(C)C)NC(=O)[C@H](C(C)C)NC(=O)[C@H](CC(C)C)NC1=O | 41% | 34%
13 | CC(C)C[C@@H]1NC(=O)[C@@H](CC(C)C)NC(=O)[C@H](Cc2ccccc2)NC(=O)[C@H](CC(C)C)NC(=O)[C@@H](C(C)C)NC1=O | 32% | 30%
14 | CC(C)C[C@@H]1NC(=O)[C@H](Cc2ccccc2)NC(=O)[C@H](CC(C)C)NC(=O)[C@H](C(C)C)NC(=O)[C@@H](CC(C)C)NC1=O | 0% | 0%
15 | CC(C)C[C@@H]1NC(=O)[C@H](C(C)C)NC(=O)[C@@H](CC(C)C)NC(=O)[C@@H](CC(C)C)NC(=O)[C@H](Cc2ccccc2)NC1=O | 14% | 0%
16 | CC(C)C[C@@H]1NC(=O)[C@@H](C(C)C)N(C)C(=O)[C@H](CC(C)C)NC(=O)[C@@H](CC(C)C)NC(=O)[C@H](Cc2ccccc2)NC1=O | 21% | 35%
17 | CC(C)C[C@@H]1NC(=O)[C@H](Cc2ccccc2)NC(=O)[C@H](CC(C)C)NC(=O)[C@@H](C(C)C)N(C)C(=O)[C@H](CC(C)C)NC1=O | 29% | 34%
18 | CC(C)C[C@@H]1NC(=O)[C@H](C(C)C)N(C)C(=O)[C@H](CC(C)C)NC(=O)[C@@H](Cc2ccccc2)NC(=O)[C@H](Cc2ccccc2)NC1=O | 21% | 3%
19 | CC(C)C[C@@H]1NC(=O)[C@@H](CC(C)C)N(C)C(=O)[C@H](Cc2ccccc2)NC(=O)[C@H](CC(C)C)NC(=O)[C@@H](C(C)C)NC1=O | 26% | 38%
20 | CC(C)C[C@@H]1NC(=O)[C@H](C(C)C)N(C)C(=O)[C@@H](CC(C)C)NC(=O)[C@@H](Cc2ccccc2)NC(=O)[C@@H](Cc2ccccc2)NC1=O | 15% | 6%
21 | CC(C)[C@@H]1NC(=O)[C@H](CC2CCCCC2)NC(=O)[C@H](COCc2ccccc2)NC(=O)[C@H](Cc2ccccc2)NC(=O)[C@@H](Cc2ccccc2)N(C)C1=O | 40% | 44%
22 | CC(C)C[C@@H]1NC(=O)[C@H](Cc2ccccc2)NC(=O)[C@@H](Cc2ccccc2)N(C)C(=O)[C@@H](C(C)C)NC(=O)[C@H](CC(C)C)NC1=O | 55% | 4%
23 | CC(C)C[C@@H]1NC(=O)[C@H](CC(C)C)NC(=O)[C@@H](Cc2ccccc2)NC(=O)[C@H](CC(C)C)NC(=O)[C@@H](C(C)C)NC1=O | 41% | 7%
24 | CC(C)C[C@@H]1NC(=O)[C@@H](Cc2ccccc2)NC(=O)[C@H](CC(C)C)NC(=O)[C@@H](C(C)C)N(C)C(=O)[C@H](CC(C)C)NC1=O | 36% | 31%
25 | CC(C)C[C@@H]1NC(=O)[C@H](Cc2ccccc2)NC(=O)[C@H](CC(C)C)NC(=O)[C@@H](C(C)C)NC(=O)[C@@H](CC(C)C)NC1=O | 14% | 12%
26 | CC(C)C[C@@H]1NC(=O)[C@H](Cc2ccccc2)NC(=O)[C@@H](Cc2ccccc2)N(C)C(=O)[C@H](C(C)C)NC(=O)[C@H](CC2CCCCC2)NC1=O | 44% | 21%
27 | CC(C)C[C@@H]1NC(=O)[C@H](C(C)C)N(C)C(=O)[C@@H](CCCCNC(=O)OCc2ccccc2)NC(=O)[C@@H](Cc2ccccc2)NC(=O)[C@H](Cc2ccccc2)NC1=O | 65% | 55%
28 | CC(C)C[C@@H]1NC(=O)[C@H](C(C)C)N(C)C(=O)[C@@H](CCCCN)NC(=O)[C@@H](Cc2ccccc2)NC(=O)[C@H](Cc2ccccc2)NC1=O | 5% | 8%
29 | CC(C)[C@H]1NC(=O)[C@H](CC2CCCCC2)NC(=O)[C@H](COCc2ccccc2)NC(=O)[C@H](Cc2ccccc2)NC(=O)[C@@H](Cc2ccccc2)N(C)C1=O | 70% | 80%
30 | CC(C)C[C@@H]1NC(=O)[C@H](COCc2ccccc2)NC(=O)[C@@H](Cc2ccccc2)NC(=O)[C@@H](CC(C)C)NC(=O)[C@@H](C(C)C)NC1=O | 30% | 43%
